ChEMBL document CHEMBL4765357, “Development of small-molecule inhibitors of fatty acyl-AMP and fatty acyl-CoA ligases in Mycobacterium tuberculosis” (Eur J Med Chem, 2020)
≈ marks a conversion by molar mass, not a printed value.

Assays:
[1] = target: T1, Long-chain-fatty-acid--AMP ligase FadD28 (Mycobacterium tuberculosis, UniProt P9WQ59); assay: Inhibition of Mycobacterium tuberculosis H37Rv His-tagged FAAL28 expressed in Escherichia coli; settings: read-out: Ki(app)
T1 sequence (P9WQ59 whole entry): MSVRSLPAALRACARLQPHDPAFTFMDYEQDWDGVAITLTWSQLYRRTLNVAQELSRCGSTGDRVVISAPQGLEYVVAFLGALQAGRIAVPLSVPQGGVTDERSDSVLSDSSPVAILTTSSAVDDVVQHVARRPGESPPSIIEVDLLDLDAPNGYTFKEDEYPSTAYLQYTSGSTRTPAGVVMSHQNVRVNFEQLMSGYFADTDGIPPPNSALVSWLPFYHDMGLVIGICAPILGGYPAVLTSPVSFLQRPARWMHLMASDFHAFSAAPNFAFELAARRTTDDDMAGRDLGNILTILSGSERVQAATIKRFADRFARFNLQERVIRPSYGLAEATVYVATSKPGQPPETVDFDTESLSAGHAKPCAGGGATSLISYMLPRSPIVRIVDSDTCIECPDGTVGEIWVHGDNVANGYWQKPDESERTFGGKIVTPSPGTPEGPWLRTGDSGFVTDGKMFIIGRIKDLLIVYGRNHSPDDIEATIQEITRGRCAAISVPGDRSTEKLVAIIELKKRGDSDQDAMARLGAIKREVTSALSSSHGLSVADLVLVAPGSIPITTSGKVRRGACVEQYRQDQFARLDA

[2] = target: T2, Medium/long-chain-fatty-acid--CoA/3-oxocholest-4-en-26-oate--CoA ligase (Mycobacterium tuberculosis, UniProt P9WQ51); assay: Inhibition of Mycobacterium tuberculosis H37Rv His-tagged FACL19 expressed in Escherichia coli; settings: read-out: Ki(app)
T2 sequence (P9WQ51 whole entry): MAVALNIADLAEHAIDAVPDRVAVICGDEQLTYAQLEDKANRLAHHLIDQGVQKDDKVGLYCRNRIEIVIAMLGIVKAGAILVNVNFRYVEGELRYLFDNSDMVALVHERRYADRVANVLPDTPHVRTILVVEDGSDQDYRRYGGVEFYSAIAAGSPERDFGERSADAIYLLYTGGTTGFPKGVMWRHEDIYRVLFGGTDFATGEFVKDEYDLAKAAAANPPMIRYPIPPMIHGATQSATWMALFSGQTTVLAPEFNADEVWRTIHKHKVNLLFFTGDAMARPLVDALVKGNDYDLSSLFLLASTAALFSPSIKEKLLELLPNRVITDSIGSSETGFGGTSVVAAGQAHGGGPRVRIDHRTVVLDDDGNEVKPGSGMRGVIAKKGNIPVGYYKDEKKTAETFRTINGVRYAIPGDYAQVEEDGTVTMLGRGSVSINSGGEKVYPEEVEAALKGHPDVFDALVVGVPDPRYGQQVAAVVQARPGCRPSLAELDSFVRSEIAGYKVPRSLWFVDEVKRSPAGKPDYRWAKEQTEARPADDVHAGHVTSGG

[3] = test system: Mycobacterium tuberculosis; assay: Antimycobacterial activity against Mycobacterium tuberculosis H37Rv after 16 hrs; assay type: functional
[4] = test system: Mycobacterium tuberculosis; assay: Antimycobacterial activity against Mycobacterium tuberculosis H37Rv ATCC 27294 assessed as inhibition of bacterial growth under GAST medium condition after 7 to 14 days by broth microdilution method; assay type: functional; settings: time 7-14 day
How it was run: (§1)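 Mtb H37Rv ATCC 27294 by broth microdilution in GAST or 7H9 base with 5 g/L BSA fraction V, 0.8 g/L NaCl and 0.05% tyloxapol. Carbon source was 20 mM glycerol/10 mM glucose or 0.05 mM sodium palmitate. Compounds came from DMSO stocks with DMSO-only controls. Inoculum was 10⁴-10⁵ cells; growth was read at 7 and 14 days. MIC is the concentration giving >99% growth inhibition; runs were in triplicate.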

[5] = test system: Mycobacterium tuberculosis; assay: Antimycobacterial activity against Mycobacterium tuberculosis H37Rv ATCC 27294 assessed as inhibition of bacterial growth under 7H9 medium condition after 7 to 14 days by broth microdilution method; assay type: functional; settings: time 7-14 day; how it was run: as §1
[6] = test system: Mycobacterium tuberculosis; assay: Antimycobacterial activity against Mycobacterium tuberculosis H37Rv ATCC 27294 assessed as inhibition of bacterial growth under 7H9 medium condition after 7 to 14 days in presence of palmitate by broth microdilution method; assay type: functional; settings: time 7-14 day; how it was run: as §1
[7] = target: T2, Medium/long-chain-fatty-acid--CoA/3-oxocholest-4-en-26-oate--CoA ligase; assay: Inhibition of Mycobacterium tuberculosis H37Rv FACL19 Spectra expressed in Escherichia coli BL21(DE3) cells assessed as cleavage of MEsG by spectroscopic analysis; settings: read-out: Ki(app)
How it was run: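 FACL19 (0.167 μM) with 250 μM dodecanoic acid in a coupled MesG assay with pyrophosphatase and nucleoside phosphorylase. Buffer was 50 mM Tris·HCl pH 8.0 with 2.5 mM ATP, 5 mM MgCl₂, 0.5 mM DTT and 150 mM hydroxylamine. Apparent Ki came from a Morrison tight-binding fit.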

[8] = target: T1, Long-chain-fatty-acid--AMP ligase FadD28; assay: Inhibition of Mycobacterium tuberculosis H37Rv FAAL28 Spectra expressed in Escherichia coli BL21(DE3) cells assessed as cleavage of MEsG by spectroscopic analysis; settings: read-out: Ki(app)
How it was run: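 Coupled continuous assay with pyrophosphatase (0.04 U) and nucleoside phosphorylase (0.1 U), using 0.45 μM FAAL28 and 33 μM tetradecanoic acid. Buffer was 50 mM Tris·HCl pH 8.0 with 2.5 mM ATP, 5 mM MgCl₂, 0.5 mM DTT, 150 mM hydroxylamine and 0.2 mM MesG. Apparent Ki came from a Morrison equation fit.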

Vero = assay: Cytotoxicity against African green monkey Vero cells assessed as reduction in cell viability after 72 hrs by MTT assay; assay type: cell-based; settings: Chlorocebus sabaeus
How it was run: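 Vero cells were seeded at (2.5–5.0) × 10⁴ per well in MEM with 5% FBS and penicillin/streptomycin. Compounds were added from 20 mM DMSO stocks to a final 100 μM. Controls were 0.5% and 50% DMSO, all in triplicate. After 72 h at 37 °C in 5% CO₂, cells got 1 mg/mL MTT for 3 h. Formazan was dissolved in isopropanol and read at 570/650 nm, with viability expressed relative to DMSO control.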

[9] = Inhibition of Mycobacterium tuberculosis PKS13
[10] = test system: Mycolicibacterium smegmatis; assay: Antimycobacterial activity against Mycobacterium smegmatis; assay type: functional

Row | Compound | Ki [1] [µM] | Ki [2] [µM] | MIC [3] [µM] | MIC [4] [µM] | MIC [5] [µM] | MIC [6] [µM] | Ki [7] [µM] | Ki [8] [µM] | IC50 (Vero) [µM] | IC50 [9] [µM] | MIC [10] [µM]
1 | CCCCCCCCCCCC(=O)NS(=O)(=O)OC[C@H]1O[C@@H](n2cnc3c(N)ncnc32)[C@H](O)[C@@H]1O | 1.5 | 4.9 | 100 (≈ 52.9 µg/mL) | 0.19 (≈ 0.1 µg/mL) | 50 (≈ 26.4 µg/mL) | 50 | 67.4 | 6.4 | 28.7 | – | –
2 | Cc1cc2oc(=O)cc(-c3cccc(N)c3)c2c(C)c1-c1ccc(CN2CCOCC2)cc1 | – | – | – | – | – | – | – | – | – | 0.5 | –
3 | CCCCOCCOCCOCC(=O)NS(=O)(=O)OC[C@H]1O[C@@H](n2cnc3c(N)ncnc32)[C@H](O)[C@@H]1O | – | – | – | 6.25 (≈ 3.43 µg/mL) | > 100 | > 100 | > 100 | > 100 | 16 | – | –
4 | CCCCCCCCCCCCOP(=O)(O)OC[C@H]1O[C@@H](n2cnc3c(N)ncnc32)[C@H](O)[C@@H]1O | – | – | – | – | – | – | – | – | – | – | 20 (≈ 10.3 µg/mL)
5 | C=CCCCCCCCCC(=O)NS(=O)(=O)OC[C@H]1O[C@@H](n2cnc3c(N)ncnc32)[C@H](O)[C@@H]1O | – | – | – | 0.39 (≈ 0.2 µg/mL) | 25 (≈ 12.8 µg/mL) | 25 | > 100 | > 100 | 11.6 | – | –
6 | Nc1ncnc2c1ncn2[C@@H]1O[C@H](COS(=O)(=O)NC(=O)CCCCCCCCCCOc2ccccc2)[C@@H](O)[C@H]1O | – | – | – | 3.13 (≈ 1.9 µg/mL) | 50 (≈ 30.3 µg/mL) | 50 | > 100 | 0.71 | 2 | – | –
7 | Nc1ncnc2c1ncn2[C@@H]1O[C@H](COS(=O)(=O)NC(=O)CCCCCCCCCCO)[C@@H](O)[C@H]1O | – | – | – | 6.25 (≈ 3.32 µg/mL) | 100 (≈ 53.1 µg/mL) | 100 | > 100 | 92.7 | 42.7 | – | –
8 | CCCCCCCCC/C=C/C(=O)NS(=O)(=O)OC[C@H]1O[C@@H](n2cnc3c(N)ncnc32)[C@H](O)[C@@H]1O | – | – | – | 100 (≈ 52.7 µg/mL) | > 100 | > 100 | > 100 | > 100 | 10.4 | – | –
9 | NCCCCCCCCCCCC(=O)NS(=O)(=O)OC[C@H]1O[C@@H](n2cnc3c(N)ncnc32)[C@H](O)[C@@H]1O | – | – | – | 3.13 (≈ 1.7 µg/mL) | 50 (≈ 27.2 µg/mL) | 12.5 | 93.3 | > 100 | 27.1 | – | –
10 | CCCCCC/C=C/CCCC(=O)NS(=O)(=O)OC[C@H]1O[C@@H](n2cnc3c(N)ncnc32)[C@H](O)[C@@H]1O | – | – | – | 100 (≈ 52.7 µg/mL) | > 100 | > 100 | > 100 | > 100 | 16.8 | – | –
11 | CCCCCCCCCOCC(=O)NS(=O)(=O)OC[C@H]1O[C@@H](n2cnc3c(N)ncnc32)[C@H](O)[C@@H]1O | – | – | – | 0.098 (≈ 0.052 µg/mL) | 25 (≈ 13.3 µg/mL) | 25 | > 100 | > 100 | 8.7 | – | –
12 | CCCCCCCCC[C@@H]1C[C@@H]1C(=O)NS(=O)(=O)OC[C@H]1O[C@@H](n2cnc3c(N)ncnc32)[C@H](O)[C@@H]1O | – | – | – | 50 (≈ 27 µg/mL) | > 100 | > 100 | > 100 | 69.8 | 6.1 | – | –
13 | [N-]=[N+]=NCCCCCCCCCCCC(=O)NS(=O)(=O)OC[C@H]1O[C@@H](n2cnc3c(N)ncnc32)[C@H](O)[C@@H]1O | – | – | – | 0.19 (≈ 0.108 µg/mL) | 12.5 (≈ 7.12 µg/mL) | 25 | > 100 | 28.5 | 5.6 | – | –
